In ChEMBL document CHEMBL1649319, “In vitro antifungal activities of isavuconazole and comparators against rare yeast pathogens” (2010):
≈ marks a conversion by molar mass, not a printed value.

test system: Saccharomyces cerevisiae; assay: Antifungal activity against Saccharomyces cerevisiae after 5 days by broth microdilution method; type: functional; conditions: 120 h

Row | SMILES | MIC50 [µg/mL] | MIC90 [µg/mL]
1 | CC[C@@H]([C@H](C)O)n1ncn(-c2ccc(N3CCN(c4ccc(OC[C@@H]5CO[C@@](Cn6cncn6)(c6ccc(F)cc6F)C5)cc4)CC3)cc2)c1=O [POSACONAZOLE] | 1 (≈ 1.43 µM) | 2 (≈ 2.85 µM)

test system: Rhodotorula mucilaginosa; assay: Antifungal activity against Rhodotorula mucilaginosa after 7 days by Etest; type: functional; conditions: 168 h

Row | SMILES | MIC [µg/mL] | MIC50 [µg/mL] | MIC90 [µg/mL]
2 | CC[C@@H]([C@H](C)O)n1ncn(-c2ccc(N3CCN(c4ccc(OC[C@@H]5CO[C@@](Cn6cncn6)(c6ccc(F)cc6F)C5)cc4)CC3)cc2)c1=O [POSACONAZOLE] | > 16 | > 16 | > 16

test system: Rhodotorula mucilaginosa; assay: Antifungal activity against Rhodotorula mucilaginosa after 7 days by broth microdilution method; type: functional; conditions: 168 h

Row | SMILES | MIC50 [µg/mL] | MIC90 [µg/mL]
3 | CC[C@@H]([C@H](C)O)n1ncn(-c2ccc(N3CCN(c4ccc(OC[C@@H]5CO[C@@](Cn6cncn6)(c6ccc(F)cc6F)C5)cc4)CC3)cc2)c1=O [POSACONAZOLE] | 1 (≈ 1.43 µM) | 8 (≈ 11.4 µM)

test system: Magnusiomyces capitatus; assay: Antifungal activity against Dipodascus capitatus after 3 days by broth microdilution method; type: functional; conditions: 72 h

Row | SMILES | MIC50 [µg/mL] | MIC90 [µg/mL]
4 | CC[C@@H]([C@H](C)O)n1ncn(-c2ccc(N3CCN(c4ccc(OC[C@@H]5CO[C@@](Cn6cncn6)(c6ccc(F)cc6F)C5)cc4)CC3)cc2)c1=O [POSACONAZOLE] | 0.125 (≈ 0.178 µM) | 0.5 (≈ 0.713 µM)

test system: Magnusiomyces capitatus; assay: Antifungal activity against Dipodascus capitatus after 4 days by Etest; type: functional; conditions: 96 h

Row | SMILES | MIC50 [µg/mL] | MIC90 [µg/mL]
5 | CC[C@@H]([C@H](C)O)n1ncn(-c2ccc(N3CCN(c4ccc(OC[C@@H]5CO[C@@](Cn6cncn6)(c6ccc(F)cc6F)C5)cc4)CC3)cc2)c1=O [POSACONAZOLE] | 0.06 (≈ 0.0856 µM) | 0.5 (≈ 0.713 µM)

test system: Magnusiomyces capitatus; assay: Antifungal activity against Dipodascus capitatus after 48 hrs by broth microdilution method; type: functional; conditions: not given
Outline: (§1)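 CLSI M27-A3 broth microdilution. Isolates were identified by ITS1-5.8S-ITS2 sequencing, kept at −70°C in sterile water, and revived on potato dextrose or Sabouraud agar. Drug ranges in wells were 0.015–16 or 0.125–128 μg/ml, depending on the agent. Plates were incubated at 35°C and MICs read visually at 48 h. QC strains were C. krusei ATCC 6258 and C. parapsilosis ATCC 22019.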

Row | SMILES | MIC50 [µg/mL] | MIC90 [µg/mL]
6 | CC[C@@H]([C@H](C)O)n1ncn(-c2ccc(N3CCN(c4ccc(OC[C@@H]5CO[C@@](Cn6cncn6)(c6ccc(F)cc6F)C5)cc4)CC3)cc2)c1=O [POSACONAZOLE] | 0.125 (≈ 0.178 µM) | 0.5 (≈ 0.713 µM)

test system: Magnusiomyces capitatus; assay: Antifungal activity against Dipodascus capitatus after 48 hrs by Etest; type: functional; conditions: not given
Outline: (§2)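 Etest on 2% glucose-RPMI agar. Yeast suspensions were swabbed across the plates and strips applied, then incubated at 35°C for 48 h. MIC was the lowest concentration where the elliptical inhibition zone border met the strip scale. Each reading was raised to the next 2-fold dilution on the CLSI scale and converted to log2. Isolates were revived from −70°C stocks on potato dextrose or Sabouraud agar.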

Row | SMILES | MIC50 [µg/mL] | MIC90 [µg/mL]
7 | CC[C@@H]([C@H](C)O)n1ncn(-c2ccc(N3CCN(c4ccc(OC[C@@H]5CO[C@@](Cn6cncn6)(c6ccc(F)cc6F)C5)cc4)CC3)cc2)c1=O [POSACONAZOLE] | 0.06 (≈ 0.0856 µM) | 0.5 (≈ 0.713 µM)

test system: Rhodotorula mucilaginosa; assay: Antifungal activity against Rhodotorula mucilaginosa after 48 hrs by broth microdilution method; type: functional; conditions: not given; outline: as §1

Row | SMILES | MIC50 [µg/mL] | MIC90 [µg/mL]
8 | CC[C@@H]([C@H](C)O)n1ncn(-c2ccc(N3CCN(c4ccc(OC[C@@H]5CO[C@@](Cn6cncn6)(c6ccc(F)cc6F)C5)cc4)CC3)cc2)c1=O [POSACONAZOLE] | 1 (≈ 1.43 µM) | 8 (≈ 11.4 µM)

test system: Rhodotorula mucilaginosa; assay: Antifungal activity against Rhodotorula mucilaginosa after 48 hrs by Etest; type: functional; conditions: not given; outline: as §2

Row | SMILES | MIC [µg/mL] | MIC50 [µg/mL] | MIC90 [µg/mL]
9 | CC[C@@H]([C@H](C)O)n1ncn(-c2ccc(N3CCN(c4ccc(OC[C@@H]5CO[C@@](Cn6cncn6)(c6ccc(F)cc6F)C5)cc4)CC3)cc2)c1=O [POSACONAZOLE] | > 16 | > 16 | > 16

test system: Saccharomyces cerevisiae; assay: Antifungal activity against Saccharomyces cerevisiae after 48 hrs by broth microdilution method; type: functional; conditions: not given; outline: as §1

Row | SMILES | MIC50 [µg/mL] | MIC90 [µg/mL]
10 | CC[C@@H]([C@H](C)O)n1ncn(-c2ccc(N3CCN(c4ccc(OC[C@@H]5CO[C@@](Cn6cncn6)(c6ccc(F)cc6F)C5)cc4)CC3)cc2)c1=O [POSACONAZOLE] | 1 (≈ 1.43 µM) | 2 (≈ 2.85 µM)

test system: Saccharomyces cerevisiae; assay: Antifungal activity against Saccharomyces cerevisiae after 48 hrs by Etest; type: functional; conditions: not given; outline: as §2

Row | SMILES | MIC50 [µg/mL] | MIC90 [µg/mL]
11 | CC[C@@H]([C@H](C)O)n1ncn(-c2ccc(N3CCN(c4ccc(OC[C@@H]5CO[C@@](Cn6cncn6)(c6ccc(F)cc6F)C5)cc4)CC3)cc2)c1=O [POSACONAZOLE] | 2 (≈ 2.85 µM) | > 16

test system: Cutaneotrichosporon mucoides; assay: Antifungal activity against Trichosporon mucoides after 48 hrs by broth microdilution method; type: functional; conditions: not given; outline: as §1

Row | SMILES | MIC50 [µg/mL] | MIC90 [µg/mL]
12 | CC[C@@H]([C@H](C)O)n1ncn(-c2ccc(N3CCN(c4ccc(OC[C@@H]5CO[C@@](Cn6cncn6)(c6ccc(F)cc6F)C5)cc4)CC3)cc2)c1=O [POSACONAZOLE] | 0.125 (≈ 0.178 µM) | 0.25 (≈ 0.357 µM)

test system: Cutaneotrichosporon mucoides; assay: Antifungal activity against Trichosporon mucoides after 48 hrs by Etest; type: functional; conditions: not given; outline: as §2

Row | SMILES | MIC50 [µg/mL] | MIC90 [µg/mL]
13 | CC[C@@H]([C@H](C)O)n1ncn(-c2ccc(N3CCN(c4ccc(OC[C@@H]5CO[C@@](Cn6cncn6)(c6ccc(F)cc6F)C5)cc4)CC3)cc2)c1=O [POSACONAZOLE] | 0.125 (≈ 0.178 µM) | 0.5 (≈ 0.713 µM)

test system: Trichosporon inkin; assay: Antifungal activity against Trichosporon inkin after 48 hrs by broth microdilution method; type: functional; conditions: not given; outline: as §1

Row | SMILES | MIC50 [µg/mL] | MIC90 [µg/mL]
14 | CC[C@@H]([C@H](C)O)n1ncn(-c2ccc(N3CCN(c4ccc(OC[C@@H]5CO[C@@](Cn6cncn6)(c6ccc(F)cc6F)C5)cc4)CC3)cc2)c1=O [POSACONAZOLE] | 0.125 (≈ 0.178 µM) | 0.25 (≈ 0.357 µM)

test system: Trichosporon inkin; assay: Antifungal activity against Trichosporon inkin after 48 hrs by Etest; type: functional; conditions: not given; outline: as §2

Row | SMILES | MIC50 [µg/mL] | MIC90 [µg/mL]
15 | CC[C@@H]([C@H](C)O)n1ncn(-c2ccc(N3CCN(c4ccc(OC[C@@H]5CO[C@@](Cn6cncn6)(c6ccc(F)cc6F)C5)cc4)CC3)cc2)c1=O [POSACONAZOLE] | 0.125 (≈ 0.178 µM) | 0.5 (≈ 0.713 µM)

test system: not listed separately; assay: Antifungal activity against Trichosporon jirovecii after 48 hrs by broth microdilution method; type: functional; conditions: Cutaneotrichosporon jirovecii; outline: as §1

Row | SMILES | MIC50 [µg/mL] | MIC90 [µg/mL]
16 | CC[C@@H]([C@H](C)O)n1ncn(-c2ccc(N3CCN(c4ccc(OC[C@@H]5CO[C@@](Cn6cncn6)(c6ccc(F)cc6F)C5)cc4)CC3)cc2)c1=O [POSACONAZOLE] | 0.125 (≈ 0.178 µM) | 0.25 (≈ 0.357 µM)

test system: not listed separately; assay: Antifungal activity against Trichosporon jirovecii after 48 hrs by Etest; type: functional; conditions: Cutaneotrichosporon jirovecii; outline: as §2

Row | SMILES | MIC50 [µg/mL] | MIC90 [µg/mL]
17 | CC[C@@H]([C@H](C)O)n1ncn(-c2ccc(N3CCN(c4ccc(OC[C@@H]5CO[C@@](Cn6cncn6)(c6ccc(F)cc6F)C5)cc4)CC3)cc2)c1=O [POSACONAZOLE] | 0.125 (≈ 0.178 µM) | 0.5 (≈ 0.713 µM)

test system: not listed separately; assay: Antifungal activity against Trichosporon domesticum after 48 hrs by broth microdilution method; type: functional; conditions: Apiotrichum domesticum; outline: as §1

Row | SMILES | MIC50 [µg/mL] | MIC90 [µg/mL]
18 | CC[C@@H]([C@H](C)O)n1ncn(-c2ccc(N3CCN(c4ccc(OC[C@@H]5CO[C@@](Cn6cncn6)(c6ccc(F)cc6F)C5)cc4)CC3)cc2)c1=O [POSACONAZOLE] | 0.125 (≈ 0.178 µM) | 0.25 (≈ 0.357 µM)

test system: not listed separately; assay: Antifungal activity against Trichosporon domesticum after 48 hrs by Etest; type: functional; conditions: Apiotrichum domesticum; outline: as §2

Row | SMILES | MIC50 [µg/mL] | MIC90 [µg/mL]
19 | CC[C@@H]([C@H](C)O)n1ncn(-c2ccc(N3CCN(c4ccc(OC[C@@H]5CO[C@@](Cn6cncn6)(c6ccc(F)cc6F)C5)cc4)CC3)cc2)c1=O [POSACONAZOLE] | 0.125 (≈ 0.178 µM) | 0.5 (≈ 0.713 µM)

test system: Trichosporon asahii; assay: Antifungal activity against Trichosporon asahii after 48 hrs by broth microdilution method; type: functional; conditions: not given; outline: as §1

Row | SMILES | MIC50 [µg/mL] | MIC90 [µg/mL]
20 | CC[C@@H]([C@H](C)O)n1ncn(-c2ccc(N3CCN(c4ccc(OC[C@@H]5CO[C@@](Cn6cncn6)(c6ccc(F)cc6F)C5)cc4)CC3)cc2)c1=O [POSACONAZOLE] | 0.125 (≈ 0.178 µM) | 0.25 (≈ 0.357 µM)

test system: Trichosporon asahii; assay: Antifungal activity against Trichosporon asahii after 48 hrs by Etest; type: functional; conditions: not given; outline: as §2

Row | SMILES | MIC50 [µg/mL] | MIC90 [µg/mL]
21 | CC[C@@H]([C@H](C)O)n1ncn(-c2ccc(N3CCN(c4ccc(OC[C@@H]5CO[C@@](Cn6cncn6)(c6ccc(F)cc6F)C5)cc4)CC3)cc2)c1=O [POSACONAZOLE] | 0.125 (≈ 0.178 µM) | 0.5 (≈ 0.713 µM)

test system: Cutaneotrichosporon mucoides; assay: Antifungal activity against Trichosporon mucoides assessed as percent susceptible isolates after 48 hrs by broth microdilution method; type: functional; conditions: not given
Outline: (§3)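 Broth microdilution MICs (CLSI, 35°C, visual read at 48 h) were sorted into categories using CLSI M27-A3 triazole breakpoints. Susceptible was ≤1 or ≤8 μg/ml, SDD was 2 or 16–32 μg/ml, and resistant was ≥4 or ≥64 μg/ml, depending on the agent. Each category is the percentage of isolates falling in it.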

Row | SMILES | MIC50 [µg/mL] | MIC90 [µg/mL]
22 | CC[C@@H]([C@H](C)O)n1ncn(-c2ccc(N3CCN(c4ccc(OC[C@@H]5CO[C@@](Cn6cncn6)(c6ccc(F)cc6F)C5)cc4)CC3)cc2)c1=O [POSACONAZOLE] | 0.125 (≈ 0.178 µM) | 0.25 (≈ 0.357 µM)

test system: Cutaneotrichosporon mucoides; assay: Antifungal activity against Trichosporon mucoides assessed as percent susceptible/dose-dependent isolates after 48 hrs by broth microdilution method; type: functional; conditions: not given; outline: as §3

Row | SMILES | MIC50 [µg/mL] | MIC90 [µg/mL]
23 | CC[C@@H]([C@H](C)O)n1ncn(-c2ccc(N3CCN(c4ccc(OC[C@@H]5CO[C@@](Cn6cncn6)(c6ccc(F)cc6F)C5)cc4)CC3)cc2)c1=O [POSACONAZOLE] | 0.125 (≈ 0.178 µM) | 0.25 (≈ 0.357 µM)

test system: Trichosporon; assay: Antifungal activity against Trichosporon sp. after 3 days by broth microdilution method; type: functional; conditions: 72 h

Row | SMILES | MIC50 [µg/mL] | MIC90 [µg/mL]
24 | CC[C@@H]([C@H](C)O)n1ncn(-c2ccc(N3CCN(c4ccc(OC[C@@H]5CO[C@@](Cn6cncn6)(c6ccc(F)cc6F)C5)cc4)CC3)cc2)c1=O [POSACONAZOLE] | 0.125 (≈ 0.178 µM) | 0.25 (≈ 0.357 µM)

test system: Trichosporon; assay: Antifungal activity against Trichosporon sp. after 4 days by Etest; type: functional; conditions: 96 h

Row | SMILES | MIC50 [µg/mL] | MIC90 [µg/mL]
25 | CC[C@@H]([C@H](C)O)n1ncn(-c2ccc(N3CCN(c4ccc(OC[C@@H]5CO[C@@](Cn6cncn6)(c6ccc(F)cc6F)C5)cc4)CC3)cc2)c1=O [POSACONAZOLE] | 0.125 (≈ 0.178 µM) | 0.5 (≈ 0.713 µM)
